We go through 2 compounds from publication PMC3609577 (Diabetes, 2013).

The target of data set [1] is T1, recombinant human CD38 (Homo sapiens, UniProt P28907).
T1 sequence (P28907 43-300 limits assumed): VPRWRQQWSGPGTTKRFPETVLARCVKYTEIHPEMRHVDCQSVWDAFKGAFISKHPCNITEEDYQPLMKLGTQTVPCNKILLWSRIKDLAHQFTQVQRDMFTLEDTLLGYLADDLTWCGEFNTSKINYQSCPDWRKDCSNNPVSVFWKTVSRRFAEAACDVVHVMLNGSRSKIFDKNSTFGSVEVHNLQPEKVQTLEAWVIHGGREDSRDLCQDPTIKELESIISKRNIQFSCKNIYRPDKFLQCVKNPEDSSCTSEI
The experiment in a line: In vitro CD38 ADP-ribosyl-cyclase activity. Format: biochemical.

For data set [2], the target named is T2, endogenous CD38 (A549 cells) (Homo sapiens, UniProt P28907).
T2 sequence (P28907 1-300): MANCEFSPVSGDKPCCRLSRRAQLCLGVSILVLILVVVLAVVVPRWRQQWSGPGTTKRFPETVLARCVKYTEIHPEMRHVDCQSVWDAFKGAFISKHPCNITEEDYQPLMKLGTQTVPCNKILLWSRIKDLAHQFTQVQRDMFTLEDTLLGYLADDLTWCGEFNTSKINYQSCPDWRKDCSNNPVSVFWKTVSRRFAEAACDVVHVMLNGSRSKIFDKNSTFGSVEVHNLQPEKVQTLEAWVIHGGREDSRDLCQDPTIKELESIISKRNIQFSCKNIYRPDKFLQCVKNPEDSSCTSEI
The experiment in a line: Endogenous CD38 NAD+ase activity in protein lysates from A549 cells. Format: biochemical.

The test system of the next data set is A549 cells. In words: Intracellular NAD+ levels in A549 cells. The note with it: for Intracellular NAD+ levels over time in cells incubated in PBS: A549 cells in PBS, quercetin 50 μmol/L, apigenin 25 μmol/L; for Intracellular NAD+ levels, dose response: A549 cells, 6 h incubation. The data set is classed as cell-based, human.
The test system of data set [3] is wild-type and CD38 knockout MEFs. The experiment in a line: Intracellular NAD+ levels in wild-type and CD38 knockout MEFs. The data set is classed as cell-based, mouse. The note with it: quercetin 50 μmol/L, 6 h; for Intracellular NAD+ levels in CD38 knockout MEFs: apigenin 25 μmol/L.
The target of data set [4] is T3, CD38 (Mus musculus, UniProt P56528).
T3 sequence (P56528 1-304): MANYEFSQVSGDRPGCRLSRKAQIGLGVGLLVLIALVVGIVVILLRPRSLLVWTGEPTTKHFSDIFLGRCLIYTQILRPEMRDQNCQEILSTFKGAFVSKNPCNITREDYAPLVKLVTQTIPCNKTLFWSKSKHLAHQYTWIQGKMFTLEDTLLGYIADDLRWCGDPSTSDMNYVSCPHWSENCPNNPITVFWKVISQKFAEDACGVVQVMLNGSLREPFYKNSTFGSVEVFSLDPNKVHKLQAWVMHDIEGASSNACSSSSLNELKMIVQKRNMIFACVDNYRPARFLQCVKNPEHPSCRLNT
In words: Liver CD38 activity, NAD+ and protein readouts in high-fat diet obese mice. The data set is classed as in vivo. Conditions: 100 mg/kg i.p. daily for 1 week vs vehicle. The procedure, abridged:
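Twelve 20-week-old C57BL/6 mice were fed a high-fat diet (60% of calories from fat) ad libitum for 4 weeks, then randomised into two groups. Groups received the test compound at 100 mg/kg i.p. or DMSO vehicle once daily for 7 days while staying on the diet. Hepatic NAD+ was measured by enzymatic cycling. Liver lysates were immunoblotted with anti-acetyl-lysine and quantified as intensity-profile area; n = 3 per group.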

The subject of data set [5] is C57BL/6 mice on a high-fat diet. The experiment in a line: Glucose homeostasis and liver lipid metabolism in high-fat diet obese mice. The data set is classed as in vivo, mouse.
Data set [6] relates to HepG2 cells. The experiment in a line: Protein acetylation in HepG2 cells. Format: cell-based, human.
The subject of data set [7] is HepG2 cells. The experiment in a line: Lipid accumulation in HepG2 cells. Format: cell-based, human. Conditions: 0.5 mmol/L oleate/palmitate (2:1) plus 25 μmol/L apigenin.
The subject of the next data set is AMPK. The note with it: cited from earlier work.
Another data set has as its system atherosclerosis in mice. The note with it: cited from earlier work.
The target in data set [8] is T1, recombinant human CD38. The experiment in a line: In vitro CD38 NAD+ase activity. Format: biochemical.
A further data set concerns SIRT1. The note with it: cited from earlier work.
For data set [9], the system named is CD38. Conditions: ref Kellenberger et al. 19; cited from earlier work.

With `O=c1cc(-c2ccc(O)cc2)oc2cc(O)cc(O)c12` [apigenin, 5,7-dihydroxy-2-(4-hydroxyphenyl)-4H-1-benzopyran-4-one], the 50% inhibitory concentration (IC50) at recombinant human CD38 [1] came to 12.8 ± 1.6 µM. Besides, it took 14.8 ± 2.2 µM to reach half-maximal inhibition in data set [2] (IC50). In addition, in the data set on A549 cells, the “Intracellular NAD+ levels over time in cells incubated in PBS” value is listed as “protected against NAD^+ depletion” and the “Intracellular NAD+ levels, dose response” value is given as “increased NAD^+ levels in cells in a dose-dependent manner”. In data set [3], the “Intracellular NAD+ levels in CD38 knockout MEFs” value is “had no effect on NAD^+ levels”. In addition, on CD38 [4], the “CD38 activity in the liver” value is recorded as “decreased CD38 activity in the liver”; the “Global acetylation of proteins in liver (acetyl-lysine antibody)” value was “statistically significant decrease in global acetylation of proteins”; the “Hepatic NAD+ levels” value was “increase in hepatic NAD^+ levels”; the “Liver expression of CD38, SIRT1, Nampt (immunoblot)” value is “no significant differences in the expression of CD38, SIRT1, or Nampt”. In addition, at CD38 [4], the “Liver phosphorylation (Thr172) and total levels of AMPK (immunoblot)” value is recorded as “did not see any changes in phosphorylation or total levels of AMPK”. Also, the “Total triglyceride content in the liver” value in data set [5] (100 mg/kg i.p. daily for 1 week vs control) is “lower triglyceride levels in the liver”. Further, in data set [5] (100 mg/kg i.p. daily for 1 week vs vehicle), the “Liver mRNA expression of lipid oxidation markers (RT-PCR)” value is “increased expression of the enzymes MCAD and LCAD in the liver”. In addition, the “Glucose homeostasis (glucose tolerance test, AUC)” value in [5] (100 mg/kg i.p. daily for 1 week, 1.5 g/kg i.p. dextrose) is on record as “improve glucose homeostasis”. Further, the “Food intake and body weight during treatment” value in data set [5] (100 mg/kg i.p. daily for 7 days vs vehicle) is “no difference in these parameters between groups”. In data set [5] (100 mg/kg i.p. daily, 24 h fasting, day 7), the “Fasting blood glucose levels” value was “significantly lower”. Moreover, the “Blood glucose levels, ad libitum feeding” value in [5] (100 mg/kg i.p. daily, after 4 days of treatment vs control) is given as “significantly lower blood glucose levels”. Besides, the Total protein acetylation result with HepG2 cells [6] (apigenin 25 μmol/L, 6 h) was “decreases total protein acetylation”. In addition, in the data set with HepG2 cells [6] (apigenin 25 M (so in the source), 4 hours, MG132 10 µM), the “Acetylation of p53 (K382) and RelA/p65 (K310)” value is “decreased acetylation of p53 at K382 and also of RelA/p65 at K310”. Further, in the data set with HepG2 cells [7], the “Lipid accumulation (total triglycerides) in cells” value is “decreases lipid accumulation in cells”. The AMPK activation result in the data set with AMPK is “very poor AMPK activator”. The Atherosclerosis in mice entry in the data set on atherosclerosis in mice is given as “ameliorate atherosclerosis in mice”.

As for `O=c1c(O)c(-c2ccc(O)c(O)c2)oc2cc(O)cc(O)c12` [quercetin, 2-(3,4-dihydroxyphenyl)-3,5,7-trihydroxy-4H-chromen-4-one], the IC50 on recombinant human CD38 [8] came out at 13.8 ± 2.1 µM; in data set [2], 16.4 ± 1.8 µM. In the data set on A549 cells, the “Intracellular NAD+ levels over time in cells incubated in PBS” value was “NAD^+ levels were stable over time”. In the data set with A549 cells, the “Intracellular NAD+ levels, dose response” value is “promotes an increase in intracellular NAD^+ in a dose-dependent manner”. For the same compound, the “Intracellular NAD+ levels in CD38 knockout MEFs” value in [3] is “does not further increase NAD^+ levels in CD38 knockout MEFs”. The “Intracellular NAD+ levels in wild-type MEFs” value in data set [3] (wild-type MEFs) is given as “promotes an increase in NAD^+ in the wild-type MEFs”. The “SIRT1 activation in vitro” value in the data set with SIRT1 is listed as “activate SIRT1 in vitro”. In addition, in the data set on CD38 [9], the “CD38 inhibition in vitro” value is recorded as “inhibit CD38 in vitro”. Also, the Atherosclerosis in mice result with atherosclerosis in mice was “ameliorate atherosclerosis in mice”.
